Published values pooled from the literature.
Lines come from different studies, so protocols differ.

Structure (SMILES)	test	test system	conditions	endpoint	value
C[C@H]1Oc2cc(cnc2N)-c2c(nn(C)c2C#N)CN(C)C(=O)c2ccc(F)cc21	–	bovine, serum	–	fraction unbound	0.98
CCn1cc(C)c2c([C@H](N)c3ccc(C(F)(F)F)nc3)n(C)nc2c1=O	metabolic stability	male Sprague-Dawley rat, hepatocytes	0.5 µM, pH 7.4	hepatocyte CLint	1.9 µL/min/10⁶ cells
CCOc1ccc2ccc(=O)oc2c1	metabolic stability	male Sprague-Dawley rat, hepatocytes	1 µM	hepatocyte CLint	52.8 µL/min/10⁶ cells
C=C(F)C(=O)N1CCN(c2nc(OC[C@@H]3CCCN3C)nc3c2CCN(c2cccc4cccc(Cl)c24)C3)C[C@@H]1CC#N	potentiometric	–	pH 7.4	logD	3.6
O=C1CC[C@H](N2Cc3cc(N4CCN(CC5CCN(c6ccc([C@@H]7c8ccc(O)cc8CC[C@@H]7c7ccccc7)cc6)CC5)CC4)ccc3C2=O)C(=O)N1	metabolic stability	Sprague-Dawley rat, hepatocytes	1 µM	hepatocyte CLint	8.4 µL/min/10⁶ cells
CC(/C=C/C=C(\C)C(=O)O)=C\C=C\C=C(C)\C=C\C=C(/C)C(=O)O	shake flask	PBS	2 h, pH 7.4	logD	0.7
O=c1ccc2ccc(O)cc2o1	metabolic stability	Sprague-Dawley rat, hepatocytes	1 µM	hepatocyte CLint	61 µL/min/10⁶ cells
COc1cc2nc3n(c(=O)c2cc1Cl)CC[C@@H]1[C@@H]3CCCN1CC1COC1	shake flask	aqueous buffer	1 h, pH 7.4	logD	2.3
O=C(O)Cc1ccccc1Nc1c(Cl)cccc1Cl	metabolic stability	Sprague-Dawley rat, hepatocytes	0.5 µM, pH 7.4	hepatocyte CLint	66 µL/min/10⁶ cells
Cc1c(C(=O)O)ccc2c3n(nc12)[C@@H]1[C@H](C3)N(CC2CC2)[C@@]2(C(=O)Nc3cc(Cl)ccc32)[C@H]1c1cccc(Cl)c1F	–	bovine, serum	–	fraction unbound	0.045
Cc1c(N(C)C)ccc2cc(C(=O)NS(=O)(=O)c3ccccc3-c3ccccc3)oc12	–	–	pH 7.5	logD	2.1
COCCc1ccc(OCC(O)CNC(C)C)cc1 (stereo not drawn)	metabolic stability	Sprague-Dawley rat, hepatocytes	0.5 µM, pH 7.4	hepatocyte CLint	35 µL/min/10⁶ cells
Cc1ccc(Cn2cc(C(=O)NN)c(=O)c3cc(Oc4ccccc4)ccc32)cc1	shake flask	PBS	2 h, pH 7.4	logD	2
CCn1ccc2c([C@](O)(c3cnc(C(F)(F)F)c(Cl)c3)C3CC3)n(C)nc2c1=O	metabolic stability	male Sprague-Dawley rat, hepatocytes	0.5 µM, pH 7.4	hepatocyte CLint	3.3 µL/min/10⁶ cells
O=c1ccc2ccc(O)cc2o1	metabolic stability	rat, liver microsomes	–	scaled CLint	1030 mL/min/kg
